# Assay results taken from PMC8915191 (Clinical cancer research : an official journal of the …, 2019).
# Several values for one entry are separate records, joined by “and”; a condition that tells them apart may be missing. Identical values can stand only once.
# Assays:
# [1] = no reference given; cited from earlier work
# [2] = test system: patients with advanced RCC; settings: human, in vivo, po, 5 weeks
# [3] = HCQ population pharmacokinetics, whole blood concentrations by HPLC-MS/MS; type: in vivo, human
# Summary of the method: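 HCQ 400 or 600 mg twice daily was given with everolimus, with a draw at each visit plus intensive sampling in a few patients (pre-dose, 15 min, 30 min, 1, 2, 3, 4, 6 h). Heparinized whole blood was stored at −70 °C and spiked with d4-HCQ internal standard. It was acetonitrile/methanol-precipitated and run on LC-MS/MS (positive ESI, MRM 337.275→248.152) in duplicate. The curve was 1–7500 ng/mL (LLOQ 1.0 ng/mL). A 2-compartment first-order-absorption model was fitted.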
# [4] = test system: peripheral blood mononuclear cells; assay: Autophagic vesicles in serial PBMC by quantitative electron microscopy; type: in vivo, human; settings: after one week of everolimus alone; 11 patients
# Summary of the method: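 Cancer patients took everolimus 10 mg alone for one week, then HCQ 400 or 600 mg twice daily was added. Serial PBMC were collected before treatment, after one cycle and after two cycles (one week of everolimus alone; one month combined) in a limited number of patients (3 at 400 mg, 8 at 600 mg). PBMC were fixed for quantitative EM of autophagic vesicles.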
# [5] = test system: advanced clear cell renal carcinoma (ccRCC); settings: cited from earlier work
# mTOR = settings: cited from earlier work
# [6] = 2-compartment population PK model, 27 patients, oral HCQ
# [7] = 1000 bootstrap runs, population PK model
structure (smiles),measurement,setting,value
"CCN(CCO)CCCC(C)Nc1ccnc2cc(Cl)ccc12 (stereo not drawn) [HCQ, Hydroxychloroquine]",Plasma protein binding,[1],not extensively bound to plasma proteins
same,Recommended phase II dose (RP2D) of HCQ,[2],600 mg
same,"Cl/F, apparent oral clearance, Model estimate",[3]; [6],7.98 L/h
same,"Q, intercompartmental clearance, Model estimate",[3]; [6],14.98 L/h
same,"V2/F, apparent peripheral volume of distribution, Model estimate",[3]; [6],3604.83 L
same,"Ka, absorption rate constant, Model estimate","[3]; 2-compartment population PK model, 163 blood samples from 27 patients, oral HCQ",0.93 h
same,"Cl/F, apparent oral clearance, Bootstrap Estimate",[3]; [7],8.00 L/h
same,"Ka, absorption rate constant, Bootstrap Estimate",[3]; [7],1.00 h
same,"Q, intercompartmental clearance, Bootstrap Estimate",[3]; [7],15.02 L/h
same,"V2/F, apparent peripheral volume of distribution, Bootstrap Estimate",[3]; [7],3598.91 L
same,Vd/F,"[3]; human, whole blood, po",600 L
"CO[C@H]1C[C@@H]2CC[C@@H](C)[C@@](O)(O2)C(=O)C(=O)N2CCCC[C@H]2C(=O)O[C@H]([C@H](C)C[C@@H]2CC[C@@H](OCCO)[C@H](OC)C2)CC(=O)[C@H](C)/C=C(\C)[C@@H](O)[C@@H](OC)C(=O)[C@H](C)C[C@H](C)/C=C/C=C/C=C/1C [everolimus, Everolimus]",Drug-induced change in autophagic vesicles in PBMC,[4],no significant drug-induced changes
same,"Hazard ratio for PFS, everolimus versus placebo","[5]; 95% CI 0.22–0.40, p<0·0001",0.30
same,"Median PFS, everolimus alone, CHECKMATE 025",[5],4.6 months
same,"Median PFS, everolimus alone, METEOR",[5],3.8 months
same,"Response rate, everolimus single agent",[5],1%
same,"Median PFS, everolimus alone, RECORD-1",[5]; everolimus 10 mg daily after TKI progression,4.01 months and 4 months
CO[C@H]1C[C@@H]2CC[C@@H](C)[C@@](O)(O2)C(=O)C(=O)N2CCCC[C@H]2C(=O)O[C@H]([C@H](C)C[C@@H]2CC[C@@H](OC(=O)C(C)(CO)CO)[C@H](OC)C2)CC(=O)[C@H](C)/C=C(\C)[C@@H](O)[C@@H](OC)C(=O)[C@H](C)C[C@H](C)/C=C/C=C/C=C/1C [temsirolimus],mTOR inhibition in PBMC,mTOR,sustained mTOR inhibition
